TMEM16A inh: blocks the mouse calcium-activated chloride channel TMEM16A | 310,000 compounds, 1.2% hits | HEK293 TMEM16A/YFP iodide influx fluorescence, ionomycin | normalized B-score (activity score, 25-100; higher = stronger inhibition) at 10 µM | Q8BHY3;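 active means ratio plate-corrected score three or more library SD toward inhibition, starting fluorescence score within five deviations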;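 further: score derived from kinetic fluorescence span divided by baseline fluorescence per well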
MC4R antag cAMP: antagonists of human melanocortin 4 receptor (MC4R); P32245; 360,000 compounds, 0.48% hits; inhibition, % at 6.5 µM; MC4R-expressing cells, MTII-stimulated cAMP, LANCE TR-FRET;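 active means inhibition above its plate's cutoff, the mean of tested wells on that plate plus 3 SD, cut at about 29% in these data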;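 further: 0% = Melanotan II alone and 100% = Melanotan II plus saturating MCL0020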
Target sequence (P32245 whole entry, looked up): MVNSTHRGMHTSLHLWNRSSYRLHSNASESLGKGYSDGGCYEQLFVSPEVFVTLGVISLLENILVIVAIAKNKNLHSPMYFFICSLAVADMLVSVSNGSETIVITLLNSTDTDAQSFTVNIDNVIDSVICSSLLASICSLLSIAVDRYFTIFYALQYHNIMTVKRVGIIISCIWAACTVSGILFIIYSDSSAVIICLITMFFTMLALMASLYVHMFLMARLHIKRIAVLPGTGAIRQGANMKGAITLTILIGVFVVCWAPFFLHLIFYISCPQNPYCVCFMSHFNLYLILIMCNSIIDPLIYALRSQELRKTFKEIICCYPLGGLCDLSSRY
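system = U2OS cells with stable human MC4R expression | also added = Melanotan II challenge after compound preincubation | dosing = one concentration, 6.5 µM nominal | incubation = compound 30 min, challenge 1 h, detection 1 h | measured by = TR-FRET with Eu-cAMP and labeled anti-cAMP, 671 nm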
Beta apoptosis: blocks beta cell apoptosis | INS-1E cytokine-induced death, ATP luminescence, 48 h; percent of positive-control rescue, neutral wells zero | protection from apoptosis, % (concentration not given with the values) | 300,000 compounds, 0.8% hits;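 active means Every replicate reaches about 75%, or at least half do and their mean reaches it too, limit read from the data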;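 further: 0% = cytokine-treated negative control wells and 100% = positive control rescue; higher means more ATP so stronger rescue from cytokine killing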
CSC inhib: blocks cancer stem cells; cancer stem cell-like cells viability, luminescence; inhibition, % at 7.5 µM; 300,000 compounds, 1.1% hits; in the data active means inhibition above about 75%; tested in HMLE shEcad cells
MC4R barr agon: activates human MC4R beta-arrestin recruitment | P32245 | 360,000 compounds, 0.98% hits | U2OS MC4R beta-arrestin complementation, luminescence; percent of melanotan II response, DMSO zero | AID 540308 | activation, % at 8.9 µM;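 active means activation above a per-plate cutoff, the mean activation of sample wells on that plate plus 3 SD, cut at about 8% in these data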
TMEM16A act: activators or potentiators of mouse TMEM16A chloride channel | HEK293 TMEM16A/YFP-H148Q/I152L, iodide quench fluorescence; stronger effect = lower value | B-score at 10 µM | 340,000 compounds, 0.3% hits | Q8BHY3;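 active means fluorescence-ratio B-score plate-corrected deviation score at least 3 library SD below zero, with starting fluorescence score within 5 deviations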;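 further: channel opened by trigger with iodide after compound preincubation; score built on the fluorescence ratio of max minus min over baseline; more negative score means more quench and so TMEM16A activation or potentiation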
TMEM16A reconf: reconfirmed blocker of mouse TMEM16A calcium-activated chloride channel; shares compounds with TMEM16A inh; HEK293 TMEM16A/YFP-H148Q, iodide quench fluorescence; ionomycin added to raise cell calcium; inhibition, % at 10 µM; 2,300 compounds, 39% hits; AID 652189;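 active means mean duplicate percent inhibition, scaled so buffer wells are 0 and the reference blocker 100, over three buffer SD above buffer mean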
TMEM16A Ca cntr: calcium mobilization counter-screen hit for TMEM16A inhibitor series. shares compounds with TMEM16A inh. TMEM16A/YFP HEK293, Fluo4 calcium mobilization. calcium response (% of ionomycin), % at 10 µM. 2,300 compounds, 2% hits;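 active means duplicate-averaged calcium signal over 20% of the ionomycin maximum, relative to buffer baseline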;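 further: each well's signal is peak minus trough fluorescence divided by its pre-addition baseline; 0% = buffer wells and 100% = ionomycin wells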
YFP-HEK293 quench: counter-screen for TMEM16A inhibitors: effect in parental YFP-HEK293 cells. shares compounds with TMEM16A inh. iodide YFP quench, ionomycin. YFP ratio F(max-min)/F0 at 10 µM. 2,300 tested, under 10 active. AID 652233;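 active means yellow fluorescent protein signal ratio exceeding the buffer control mean by over 5 SD of those controls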;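 further: ratio is mean of duplicate wells from kinetic YFP trace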
ClC-1 rat inh: selectivity of TMEM16A inhibitors: inhibition of rat ClC-1 chloride channel. CHO ClC-1-YFP, iodide influx fluorescence quench; iodide control reads 0, buffer control 100. 2,300 tested, under 10 active. ratio percent, % at 10 µM. shares compounds with TMEM16A inh;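 active means duplicate-mean ratio percent above the mean of iodide-only control wells, which defines zero, plus 5 of their SD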;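 further: higher percent means stronger block of ClC-1 iodide influx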
Active calls of the source: *; i = inactive; . = no result shown. Shown are actives, neighbours in structure and some others; about 3.8% of the full set was active somewhere.

SMILES	TMEM16A inh	MC4R antag cAMP	Beta apoptosis	CSC inhib	MC4R barr agon	TMEM16A act	TMEM16A reconf	TMEM16A Ca cntr	YFP-HEK293 quench	ClC-1 rat inh
O=C(c1ccc(F)cc1)C1CCN(C(=O)N2CCOCC2)CC1	i	-5.9	-2.3	-8.6	-0.3	i	i	i	-1.09	-12.0
Cc1nc(OCc2ccccc2)c2ccccc2n1	100*	5.0	3.7	6.0	0.7	i	i	i	-1.2	-16.0
COc1c(C(O)CC(C)C)ccc2c1C(=O)OCc1cc(C)cc(O)c1O2 (centres undefined)	25*	10.7	6.7	-8.6	-1.5	i	21.5%*	i	-0.968	-12.5
CCc1ccc(C(=O)Nc2ccc(OC)c(S(=O)(=O)N3CCOCC3)c2)cc1	100*	7.9	-9.5	-9.9	-1.2	i	i	i	-0.982	-9.0
O=C(CN1CCN(c2ccccc2O)CC1)Nc1ccnn1C1CCCC1	.	0.8	7.2	.	3.2	i	.	.	.	.
COCCn1c(SCC(=O)N2CCC(C)CC2)nc2c(c1=O)SCC2	i	2.1	-3.1	-2.0	-2.4	i	.	.	.	.
COc1ccc(CN(C)C(=O)c2cccc(Oc3ccccc3)c2)c(OC)c1OC	25*	14.8	1.8	5.7	-1.0	i	32.0%*	i	-1.15	-13.0
N#Cc1cn(Cc2ccco2)c(=O)[nH]c1=O	.	2.4	.	.	-2.1	i	.	.	.	.
Cc1ccc(S(=O)(=O)NC(=O)C2(C)CCN2C(=O)Cc2ccc(Cl)cc2Cl)cc1 (centres undefined)	.	7.2	.	.	-1.1	.	.	.	.	.
O=C(Nc1ccc(Cl)cc1)c1cccs1	25*	4.1	5.6	-2.3	1.0	i	i	i	-1.1	-15.0
Cc1cc(C)c(C#N)c(SCc2ccccc2C)n1	25*	-17.9	4.9	17.0	1.6	i	i	i	-1.03	-17.0
CCC(=O)N(C)C[C@H]1Oc2cc(Br)ccc2S(=O)(=O)N([C@@H](C)CO)C[C@H]1C	.	4.0	.	.	-1.4	.	.	.	.	.
Cc1ccc(S(=O)(=O)Nc2ccc3nc(C)sc3c2)cc1	25*	1.0	24.7	-12.8	0.3	i	i	i	-1.17	-7.5
CCc1ccccc1N(C)C(=O)CCc1nc(-c2ccc(C)cc2)no1	100*	-6.7	.	2.4	-0.1	i	i	i	-1.14	6.0
COc1cc(C)ccc1OCc1cc(C(=O)N(C)CCCN2CCOCC2)no1	i	5.5	-4.6	-0.9	0.7	i	.	.	.	.
O=c1cc(C(F)(F)F)[nH]c2ccc(OC(F)(F)F)cc12	100*	4.6	.	45.2	1.5	i	43.0%*	i	-0.874	-21.0
CCc1nc(SCc2nnc(-c3ccc(C)cc3)o2)c2c(C)c(C)sc2n1	i	.	1.6	14.0	.	.	i	i	-1.21	-8.0
O=C(Oc1ccccc1)c1ccccc1OS(=O)(=O)c1ccccc1	100*	8.3	-2.7	6.4	-1.1	i	i	i	-1.43	-2.5
Cc1cc(C)n(CC(=O)NC2CCCc3c2cnn3-c2ccc(C)c(C)c2)n1 (centres undefined)	i	13.9	-2.9	8.4	-2.1	i	.	.	.	.
COc1ccc(CNC(=O)c2cc(=O)c3cc(C)cc(C)c3o2)cc1	i	7.5	0.0	-12.6	-1.3	i	.	.	.	.

Bioassay records as filed in PubChem.
